Bioassay records from PubChem.
HUVEC prolif 384: inhibitors of human endothelial cell proliferation; viability, % at 10 µM (by protocol); actives 1.1% (n = 86,000); AID 648; HUVEC proliferation, CellTiter-Glo luminescence, 72 h; active compounds read low;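 active = viability at or below 30%; inactive = viability above 30%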;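 note: 100% = median luminescence of DMSO-only cell control wells on each plate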
H69AR growth 86K: growth inhibitors of human H69AR lung tumor cells | viability, % at 10 µM | H69AR lung tumor viability, ATP luminescence, 72 h; active compounds read low | actives 6% (n = 85,000);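 active = viability at or below 40%; inactive = viability above 40%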;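 note: multidrug resistant small cell line overexpressing MRP-1 efflux transporter; 100% = mean luminescence of untreated control wells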
HCT116 PTEN-null: PTEN-deleted cell growth suppression; viability, % at 10 µM; actives 1.2% (n = 140,000); HCT116 PTEN-null viability, CellTiter-Glo, 60 h; active compounds read low;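 active = viability at or below a set limit, 4 SD under the median of all tested compounds, cut at about 3.7% in these data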;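 note: PTEN knockout HCT116 line with beta catenin targeted HCT116 as companion control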
Fibroblast inh: blocks proliferation of human lung fibroblasts; LL 47 human lung fibroblast viability, ATP luminescence; active compounds read low; viability, % at 10 µM; actives 1.1% (n = 85,000);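 active = viability at or below 50% in the single dose screen; inactive = viability above 50%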;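 note: compound exposure lasted 72 h before the ATP readout; 100% = median luminescence of untreated cell-only wells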
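material = human LL 47 lung fibroblast cells | dosing = compounds added from tenfold dosing solution, 0.1% DMSO final | timing = overnight cell rest, 72 h compound treatment at 37 °C | measured by = CellTiter-Glo luminescence measuring cellular ATP | evaluation = % viability versus median cells-only luminescence | control set = cell-only wells, no compound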
bCat KO growth: beta-catenin-lacking colon tumor cell growth suppression; HCT116 beta-catenin knockout viability, CellTiter-Glo, 60 h; active compounds read low; viability, % at 10 µM; actives 1.5% (n = 140,000); AID 818;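 active = viability at or under a set limit, the compound median less 4 SD, cut at about 6% in these data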;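 note: 0% = Hyamine 1622 control at 20 µM and 100% = untreated cell control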
* = called active by the depositor; . = no result shown. This is one part of a sample in which hits are shown more often than they occur.

SMILES	HUVEC prolif 384	H69AR growth 86K	HCT116 PTEN-null	Fibroblast inh	bCat KO growth
CC1CCCCN1C(=O)CSc1nc(C2CC2)nc2c1cnn2-c1ccccc1 (stereo not drawn)	.	.	76	.	80
COC(=O)C1=C(C)N(CCCC(=O)O)C(=O)NC1c1cccs1 (stereo not drawn)	.	.	0.5*	.	0.4*
C(=C\c1nc(N2CCCC2)c2ccccc2n1)/c1ccccc1	.	.	2.2*	.	1.8*
COc1cc2nc(C3CC3)n(NC(=O)c3ccc(Cl)cc3)c(=O)c2cc1OC	68	24*	59	91	55
CN(C)CCNC(=O)c1cc2ccccc2oc1=O	109	94	93	103	102
O=S(=O)(NCc1ccncc1)c1ccc(Br)s1	77	98	33	98	23
CCN1CCN(c2ncnc3c2cnn3-c2ccccc2)CC1	98	88	100	103	88
COc1cccc(C(=O)N/N=C(/CCC(=O)O)c2ccccc2)c1	.	.	103	.	107
COc1ccc(-n2nnnc2SCC(=O)c2cccc(OC)c2)cc1	58	86	46	99	36
CC1C/C(=N\Nc2ccc(S(N)(=O)=O)cc2[N+](=O)[O-])CC(C)(C)C1 (stereo not drawn)	.	.	61	.	61
CN(C)C(=O)c1ccc2c(c1[N+](=O)[O-])C(=O)c1ccccc1C2=O	.	.	1.7*	.	2.0*
CCCS(=O)(=O)N1CCC(C(=O)NCCCN2CCC(Cc3ccccc3)CC2)CC1	91	99	28	106	21
Cc1ccc(-n2nc(C)c3c(C)c(CCC(=O)NCc4ccccc4)c(C)nc32)cc1	66	32*	78	77	77
CCCCn1cnc2cc(NCc3ccncc3)ccc21	106	100	95	91	96
Cc1cc(=O)[nH]c(N/N=C/c2ccccn2)n1	.	.	13	.	11
COc1cc(C(=O)N2CCC(C(=O)Nc3cccc(C(C)=O)c3)CC2)cc(OC)c1OC	95	80	100	92	92
O=C(CSCCSCC(=O)c1ccco1)c1ccco1	87	85	104	94	101
COc1ccc(-c2c(C)n([O-])c(C)c(C)[n+]2=O)cc1	106	92	114	103	91
COc1ccc(-c2ccc(C#N)c(SCC(=O)Nc3sc4c(c3C#N)CCC4)n2)cc1OC	8.7*	1.0*	62	68	49
Cc1ccc2c(CC(=O)Nc3ccc(N4CCN(C)CC4)cc3C)coc2c1	15*	22*	44	69	46
CCn1cc(C(=O)NCc2ccc3c(c2)OCO3)c(=O)c2cc(F)c(N3CCN(C)CC3)cc21	79	21*	2.3*	92	2.5*
C=CCn1c(SCC(=O)N2CCN(c3ccc(F)cc3)CC2)nnc1-c1cccs1	87	79	77	100	50
COc1ccc(-c2csc3nc(-c4ccc(C)cc4)oc(=O)c23)cc1OC	.	.	1.8*	.	1.7*
Cc1c(NC2=C(Cl)C(=O)N(c3ccccc3Cl)C2=O)c(=O)n(-c2ccccc2)n1C	.	.	91	.	91
CSc1nnc2c3c4c(sc3nc(-n3nc(C)cc3C)n12)COC(C)(C)C4	92	74	68	107	68
SMILES	HUVEC prolif 384	H69AR growth 86K	HCT116 PTEN-null	Fibroblast inh	bCat KO growth
COc1ccc(-c2oc3ncn4nc(Cc5ccccc5)nc4c3c2-c2ccc(OC)cc2)cc1	86	85	85	103	100
Cc1nn(-c2ccccc2)c(C)c1C(=O)OCC(=O)NC12CC3CC(CC(C3)C1)C2	91	29*	71	99	60
O=C(NCC1CCCO1)C1CCC(=O)N1Cc1ccc(F)cc1 (stereo not drawn)	99	96	97	95	94
O=C1c2ccccc2C(=O)N1CCCc1nc2ccccc2c(=O)n1CCCn1ccnc1	96	80	88	108	85
Cn1c(=O)[nH]c(=O)c2c1nc(N1CCOCC1)n2CCN1CCOCC1	103	90	88	107	88
Cc1c(NC(=O)C2CCCNC2=O)c(=O)n(-c2ccccc2)n1C (stereo not drawn)	94	39*	39	.	37
CN(c1ccccc1C(=O)Nc1cccc(Cl)c1Cl)S(C)(=O)=O	72	97	89	88	91
CCOc1cc2[nH]c(=O)n(CCc3ccc(OC)c(OC)c3)c(=O)c2cc1OCC	88	36*	63	96	83
NC(=O)SCC(=O)Nc1ccc(Cl)cc1	.	.	97	.	95
Cc1ccc2nc(N(CCN(C)C)C(=O)/C=C/c3cccs3)sc2c1	.	.	80	.	78
Cc1cc(C)c2c(c1)-c1c(ssc1=S)C(C)(C)N2C(=O)CSc1nncn1C	67	13*	63	74	64
CCOc1ccc2nc(NC3=NC(c4ccc(OC)cc4)CC(=O)N3)nc(C)c2c1 (stereo not drawn)	.	.	1.8*	.	1.4*
Clc1ccc(Cn2cc(/C=N/n3cnnc3)c3ccccc32)c(Cl)c1	13*	75	86	76	84
CN(C)C=Nc1ncc2c3ccccc3n(CCN(C)C)c2c1C#N	65	54	20	63	24
Cc1nn(Cc2c(F)c(F)c(F)c(F)c2F)c(C)c1NC(=O)c1ccc(COc2ccc(Cl)cc2Cl)o1	.	.	14	.	4.7*
CCCCN1C(=O)C2NN=C(C(=O)OC)C2C1=O (stereo not drawn)	88	86	98	97	108
Cc1oc2c(C)c3oc(=O)c4c(c3cc2c1C)CCCC4	81	14*	63	.	66
COC(=O)c1[nH]c2cc(C)ccc2c1NC(=O)CN1CCN(C(=O)c2ccco2)CC1	84	62	90	87	86
O=S(=O)(Nc1cc(Sc2cccc3cccnc23)c(O)c2ccccc12)c1ccccc1	.	.	1.2*	.	1.3*
COc1cc(C)c(C)cc1S(=O)(=O)N1CCN(Cc2ccccc2)CC1	104	88	92	103	97
CCOC(=O)c1oc2ccccc2c1NC(=O)c1ccc2c(c1)OCO2	66	73	91	104	97
CCCc1nc2ccccc2c(C(=O)OCC(=O)Nc2ccc(S(=O)(=O)N3CCOCC3)cc2)c1CC	66	5.8*	28	79	36
N#CC1=C(N)C(C#N)(C#N)C(c2cccnc2)C2CN(C(=O)OCc3ccccc3)CC=C12 (stereo not drawn)	53	11*	69	72	61
O=C(/C=C/NNC(=O)c1ccccc1)c1ccc(Br)cc1	73	34*	99	59	90
N#Cc1c(NCCN)nc(-c2ccco2)c2c1CCCC2	67	7.1*	6	41*	6
O=C(Nc1ccccc1)c1cc2c(=O)c3ccccc3oc2nc1C(F)(F)F	.	.	98	.	103
